We go through 17 molecules from ChEMBL document CHEMBL2311369, “Synthesis and anticonvulsant activity of new phenytoin derivatives” (Eur J Med Chem, 2013).

Series [1] deals with Mus musculus. As to the kind of experiment: Anticonvulsant activity in albino mouse assessed as protection against maximal electroshock-induced seizures measuring mean convulsion threshold at 100 mg/kg, po after 60 mins. Type of series: functional. The essentials:
(§1)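 Adult albino mice (20–25 g, both sexes), groups of six, dosed orally with compound suspended in 1% Tween 80; vehicle controls. 60 min later, ear-electrode current ramped from 1 mA in 0.1 mA/0.2 s steps at 50 Hz until tonic hind-limb extension. Read-out is mean maximal tolerated current (mA), reported as mean ± S.E. of 5–6 animals. One-way ANOVA with Tukey post test versus control.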
On the technique in general: In the maximal electroshock model the usual endpoint is tonic extension of the hind limbs.

The subject of series [2] is Mus musculus. As to the kind of experiment: Anticonvulsant activity in albino mouse assessed as protection against subcutaneous metrazol-induced seizures at 100 mg/kg, po administered 60 mins prior challenge measured over 20 mins. Type of series: functional. The essentials:
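Adult albino mice (20–25 g, both sexes), groups of six, dosed orally with 100 mg/kg; a separate group of six serves as control. Pentylenetetrazole 85 mg/kg given s.c. 60 min after dosing. Each mouse is watched alone for 20 min for tonic-clonic convulsions lasting at least 5 s. Mice without generalized convulsions count as protected; result is % protection.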

Series [3] deals with Mus musculus. The series can be described thus: Neurotoxicity in albino mouse assessed as neurological deficit at 100 mg/kg, ip measured after 1 hr for period of 300 seconds by rotarod test. More on the design: dose 100 mg/kg, route intraperitoneal. Type of series: toxicity, organism-based. The note with it: in vivo. The essentials: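 Rotarod at 6 rpm with a 3 cm rod. Male albino mice get two training sessions of 10 and 15 min first. Compound given i.p. at 100 mg/kg in 1% Tween 80, groups of six; vehicle-treated controls. Mice are retested 1 h later. Result is % of mice unable to stay on the rod for 300 s.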

For series [4], the system named is Mus musculus. The series can be described thus: Anticonvulsant activity in albino mouse assessed as protection against maximal electroshock-induced seizures measuring mean convulsion threshold at 30 mg/kg, po after 60 mins. Type of series: functional. The essentials: as §1

With `O=C(CN1C(=O)NC(c2ccccc2)(c2ccccc2)C1=O)NNC(=S)Nc1ccc(Cl)cc1`, the Activity turned out to be 5.4 mA in the series with Mus musculus [1] and 0% with Mus musculus [2].
`O=C1NC(c2ccccc2)(c2ccccc2)C(=O)N1Cc1nnc(Nc2ccc(Cl)cc2)s1`: the Activity was determined as 4.25 mA in the series on Mus musculus [1] and 0% with Mus musculus [2].
Turning to `CCNc1nnc(CN2C(=O)NC(c3ccccc3)(c3ccccc3)C2=O)s1`, the Activity worked out at 5 mA in the series on Mus musculus [1] and 60% with Mus musculus [2].
Regarding `O=C1NC(c2ccccc2)(c2ccccc2)C(=O)N1Cc1nnc(S)o1`, the Activity in the series with Mus musculus [3] is on record as 40%; in the series on Mus musculus [1] it was 5.5 mA; in the series with Mus musculus [2], 80%.
With `O=C1NC(c2ccccc2)(c2ccccc2)C(=O)N1Cc1nnc(S)n1-c1ccc(Cl)cc1`, the Activity was 6.2 mA in the series on Mus musculus [1] and 40% in the series on Mus musculus [2].
Regarding `Cc1ccc(NC(=S)NNC(=O)CN2C(=O)NC(c3ccccc3)(c3ccccc3)C2=O)cc1`, the figures for the Activity in the series with Mus musculus [1] and with Mus musculus [2] were 5.8 mA and 60%, respectively.
Regarding `Cc1ccc(Nc2nnc(CN3C(=O)NC(c4ccccc4)(c4ccccc4)C3=O)s2)cc1`, the Activity in the series with Mus musculus [1] was 5.2 mA; in the series on Mus musculus [2], 40%.
For the molecule `O=C(CN1C(=O)NC(c2ccccc2)(c2ccccc2)C1=O)NNC(=S)Nc1ccccc1`, the Activity with Mus musculus [3] was 0%; in the series on Mus musculus [1], 8.4 mA; with Mus musculus [2] it was 50%; in the series with Mus musculus [4] it was 6.143 mA.
Regarding `COc1ccc(Nc2nnc(CN3C(=O)NC(c4ccccc4)(c4ccccc4)C3=O)s2)cc1`, the Activity with Mus musculus [1] is given as 4 mA; in the series with Mus musculus [2], 20%.
As to `COc1ccc(-n2c(S)nnc2CN2C(=O)NC(c3ccccc3)(c3ccccc3)C2=O)cc1`, the figures for the Activity with Mus musculus [3], in the series with Mus musculus [1] and in the series on Mus musculus [2] were 50%, 6.6 mA and 40%, respectively.
Consider `COc1ccc(NC(=S)NNC(=O)CN2C(=O)NC(c3ccccc3)(c3ccccc3)C2=O)cc1`, for which the Activity in the series with Mus musculus [3] amounted to 16.67%; with Mus musculus [1], 4 mA; in the series with Mus musculus [2] it was 80%.
In the case of `O=C1NC(c2ccccc2)(c2ccccc2)C(=O)N1Cc1nnc(S)n1-c1ccccc1`, the values for the Activity in the series with Mus musculus [3], in the series on Mus musculus [1] and with Mus musculus [2] were 33.33%, 6.6 mA and 40%, respectively.
Turning to `Cc1ccc(-n2c(S)nnc2CN2C(=O)NC(c3ccccc3)(c3ccccc3)C2=O)cc1`, the values for the Activity with Mus musculus [1] and with Mus musculus [2] were 6.6 mA and 20%, respectively.
For the molecule `CCn1c(S)nnc1CN1C(=O)NC(c2ccccc2)(c2ccccc2)C1=O`, the Activity in the series on Mus musculus [1] is on record as 5.8 mA; with Mus musculus [2], 40%.
With `CCNC(=S)NNC(=O)CN1C(=O)NC(c2ccccc2)(c2ccccc2)C1=O`, the Activity is reported as 5.2 mA in the series with Mus musculus [1] and 40% in the series on Mus musculus [2].
In the case of `O=C1NC(c2ccccc2)(c2ccccc2)C(=O)N1Cc1nnc(Nc2ccccc2)s1`, the Activity in the series with Mus musculus [1] was 5 mA; in the series on Mus musculus [2], 60%.
For the molecule `O=C1NC(=O)C(c2ccccc2)(c2ccccc2)N1` [PHENYTOIN], the Activity in the series with Mus musculus [1] is recorded as 7.25 mA; in the series with Mus musculus [2] it was 80%.
